Dynein transport – blocks dynein driven cargo transport along microtubules | 3617.4 mouse cells, GR-EGFP nuclear translocation imaging; test concentration mostly 20 µM; stimulated with dexamethasone, 1 µM; active compounds read low | z-score, hits read low | 0.47% of 220,000 active | AID 1381;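 active = plate z-score of nuclear minus cytoplasmic receptor signal below a set negative limit, without overly bright fluorescence or cell loss, cut at about -3.5 in these data, passing the limit was not always enough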;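 also: z-score of nuclear minus cytoplasmic ring GR-EGFP intensity difference per well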
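Buffer or medium: tet-free medium with charcoal-stripped serum / Also added: dexamethasone agonist, 1.0 µM final, for 30 min / Timing: induction 48 h, compound 1 h, agonist 30 min / Measured by: high-content fluorescence imaging after fixation / Read-out: nuclear-to-cytoplasmic GR-EGFP distribution per well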
ABCB6 inh MLPCN – blocks the human ABCB6 transporter; AID 602162; fluorescence ratio to DMSO, % at 10 µM; K562-ABCB6 porphyrin accumulation, flow cytometry, 1 h; active compounds read low; 0.19% of 360,000 active; Q9NP58;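 active = fluorescence ratio to DMSO below 75%, the collection mean minus 3 SD; inconclusive = too few cells collected in the well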;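 also: signal is porphyrin accumulated inside mitochondria; 100% equals median channel fluorescence of DMSO control wells; lower ratio means ABCB6 inhibition with less porphyrin fluorescence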
Target sequence (Q9NP58 whole entry, looked up): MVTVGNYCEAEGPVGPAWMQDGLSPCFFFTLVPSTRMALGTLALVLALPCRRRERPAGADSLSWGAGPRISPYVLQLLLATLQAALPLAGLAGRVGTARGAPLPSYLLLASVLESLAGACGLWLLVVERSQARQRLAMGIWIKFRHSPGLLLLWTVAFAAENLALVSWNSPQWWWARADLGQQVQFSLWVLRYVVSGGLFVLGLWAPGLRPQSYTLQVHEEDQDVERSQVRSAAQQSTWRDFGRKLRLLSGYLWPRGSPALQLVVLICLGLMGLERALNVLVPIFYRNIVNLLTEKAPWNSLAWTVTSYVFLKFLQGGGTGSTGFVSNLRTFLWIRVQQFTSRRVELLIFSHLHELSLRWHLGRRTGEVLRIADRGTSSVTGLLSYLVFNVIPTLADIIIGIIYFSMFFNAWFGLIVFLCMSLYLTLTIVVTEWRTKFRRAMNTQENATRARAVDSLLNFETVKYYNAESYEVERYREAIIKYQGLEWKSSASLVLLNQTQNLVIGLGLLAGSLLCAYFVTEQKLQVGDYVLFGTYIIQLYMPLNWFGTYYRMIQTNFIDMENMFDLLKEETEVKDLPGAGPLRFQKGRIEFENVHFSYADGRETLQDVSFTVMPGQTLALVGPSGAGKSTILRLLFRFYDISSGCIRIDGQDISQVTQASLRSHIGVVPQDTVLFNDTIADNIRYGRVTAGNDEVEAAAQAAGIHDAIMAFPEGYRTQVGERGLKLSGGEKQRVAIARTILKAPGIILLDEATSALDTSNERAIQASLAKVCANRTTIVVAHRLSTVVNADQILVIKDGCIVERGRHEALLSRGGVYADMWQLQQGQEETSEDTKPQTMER
KCC2 mod – modulators of human KCC2 chloride dependent transport | Q9H2X9 | KCC2 cells, thallium flux FluoZin-2 fluorescence | B-score of Tl+ flux slope (higher = more flux/activation; lower = inhibition) at 10 µM | 2.2% of 190,000 active;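 active = thallium flux slope and its plate-corrected score both differing from the plate sample mean at a set confidence after two filtering rounds, in either direction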;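 also: slope of fluorescence scaled to starting intensity during 10 to 20 s after thallium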
V-ATPase pHluor – alters yeast V-ATPase proton transport | S. cerevisiae, pHLuorin cytosolic pH fluorescence | response, % at 10 µM | 0.37% of 350,000 active; in the data active = response mostly above about 7.3%, no sharp cut-off; inactive = mostly below about 5.4%; also: actives read high
p-CIP stab down – p/CIP protein destabilization | Q05BA5 | F442A p/CIP-EGFP cells, EGFP fluorescence, 16 h | decrease of EGFP signal, % at 10 µM | 0.01% of 290,000 active;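 active = EGFP signal decrease of at least 30% at 10 µM or well 3 SD below plate mean, unless failing retest; inactive = the rest, including hits failing retest or dose response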
KCC2 sec1 – KCC2 (human) modulation, secondary assay; shares compounds with KCC2 mod; HEK293-KCC2, thallium flux, FluoZin2 fluorescence; active compounds read high; normalised thallium flux (F/F0 slope) at 10 µM; 15% of 3,700 active; AID 1713;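 active = thallium flux slope above the same plate's solvent-only control mean plus 3 SD; inconclusive = the two replicate wells disagree; inactive = no significant difference from solvent-only control wells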
KCC2 bumet counter – thallium flux despite bumetanide block in KCC2 cells, secondary assay 3. shares compounds with KCC2 mod. HEK293-KCC2 + bumetanide/ouabain, thallium flux FluoZin2; active compounds read high. normalized thallium flux at 10 µM. 49% of 3,700 active. AID 1714;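 active = thallium entry rate above the same plate's blocked-transporter control wells by more than 3 SD; inconclusive = the two repeat wells disagree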;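 also: raw slope of fluorescence over initial fluorescence between 10 and 20 s after thallium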
KCC2 secondary2 – KCC2 (human) modulation, second secondary assay. HEK293-KCC2, thallium flux FluoZin2 fluorescence; actives lie on both sides; F/F0 rise rate, 10–20 s post-thallium. normalized thallium flux at 10 µM. shares compounds with KCC2 mod. 23% of 3,700 active;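 active = thallium flux slope more than 3 SD above or below the plate's solvent-only control mean, mostly below; inconclusive = the two repeat wells disagreed; inactive = no significant shift from solvent-only controls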;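 also: raw slope with 0.1% DMSO as baseline and bumetanide as block control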
HEK counter1 – acts in parental HEK cells, KCC2 counter-screen. AID 1716. HEK293 parental cells, thallium flux FluoZin2, ouabain; baseline-ratio fluorescence slope, 10–20 s after thallium. 46% of 3,700 active. thallium flux rate (normalised fluorescence) at 10 µM. shares compounds with KCC2 mod;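 active = thallium flux rate significantly above the same plate's solvent-only control wells, beyond their mean plus 3 SD; inconclusive = the two replicate wells gave conflicting results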
KCC2 retest ouab – KCC2 (human) modulation, ouabain retest | 48% of 3,700 active | AID 1717 | HEK293-KCC2, thallium flux FluoZin2 fluorescence; bidirectional: low = inhibitor, high = activator | raw Tl+ flux slope (below DMSO = inhibition, above = activation) at 10 µM | shares compounds with KCC2 mod;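 active = thallium flux slope beyond 3 SD from same-plate DMSO control mean in most replicates, usually higher, sometimes lower; inconclusive = repeat tests gave conflicting results; inactive = no significant difference from controls in most replicates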;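 also: slope of initial-normalized fluorescence between seconds 10 and 20 after thallium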
HEK293 Tl flux2 – acts in parental HEK cells, second KCC2 counter-screen; AID 1718; HEK293 parental, thallium flux FluoZin-2 fluorescence slope; thallium flux slope at 10 µM; 33% of 3,700 active; shares compounds with KCC2 mod;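 active = thallium flux slope above the same plate's solvent-control mean plus 3 SD in both duplicate wells; inconclusive = duplicate wells that disagreed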;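 also: run without ouabain in cells lacking the KCC2 cotransporter; slope of fluorescence scaled to its starting value between 10 and 20 s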
* marks the source's active call; other numbers are inactive results; ? = inconclusive; / = not tested or not shown. The full list was thinned out, with hits kept by preference.

SMILES | Dynein transport | ABCB6 inh MLPCN | KCC2 mod | V-ATPase pHluor | p-CIP stab down | KCC2 sec1 | KCC2 bumet counter | KCC2 secondary2 | HEK counter1 | KCC2 retest ouab | HEK293 Tl flux2
CCC(C)n1c(SCC(=O)NC(=O)c2cccn2C)nc2ccccc2c1=O (stereo not drawn) | 0.32 | 93 | 22* | -1 | -11 | 0.016* | 0.096* | 0.037 | 0.037* | 0.042* | 0.017*
CCCCC(=O)NC(=S)NNC(=O)c1ccc(Cl)cc1Cl | -0.47 | 92 | 33* | -1 | -2 | 0.0099* | 0.069* | 0.04* | 0.048* | 0.057* | 0.029*
COc1ccc(C2NN=C(c3ccc(C)cc3)S2)cc1 (stereo not drawn) | / | 98 | / | 0 | -2 | / | / | / | / | / | /
Cc1csc(NC(=O)CSc2nnc(-c3ccccc3)o2)n1 | -0.078 | 110 | -0.3 | -3 | -6 | / | / | / | / | / | /
O=C1NC(NS(=O)(=O)c2ccccc2)(C(F)(F)F)C(=O)N1CCc1ccccc1 (stereo not drawn) | / | 101 | / | 1 | -7 | / | / | / | / | / | /
Cc1ccc(Nc2c([N+](=O)[O-])c(=O)oc3ccccc23)cc1C | -0.45 | 96 | -2.8* | 0 | -23 | 0.018 | 0.0042 | 0.03 | ? | 0.014 | 0.009
COC(=O)c1cn(NC(=O)c2cccc(F)c2)c(=O)c2ccccc12 | 0.11 | 97 | 0.5 | -4 | -2 | / | / | / | / | / | /
CCc1nc2cc(NC(=O)C3(C)CCCN(C(C)=O)C3)ccc2o1 (stereo not drawn) | / | 101 | / | / | / | / | / | / | / | / | /
O=C(NCCN1CCC(n2c(=O)[nH]c3ccccc32)CC1)C(c1ccccc1)c1ccccc1 | / | 91 | / | / | / | / | / | / | / | / | /
CCCCN(CC)CCNC(=O)c1ccc2c(Cl)c3c(nc2c1)CCC3 | / | 99 | / | -5 | -13 | / | / | / | / | / | /
Cc1cccc2sc(NC(=O)CCn3cccc3)nc12 | 0.12 | 104 | -0.58 | 0 | -6 | / | / | / | / | / | /
CCOCCCn1c(=S)[nH]c2ncccc2c1=O | -0.47 | 94 | 5.3* | -1 | -7 | 0.0064 | 0.017* | 0.037 | 0.018* | ? | 0.021*
O=C(N/N=C/c1cc(Br)cc(Br)c1O)c1ccncc1 | 0.014 | / | -4.5* | / | -11 | 0.0056 | 0.00055* | 0.017* | 0.0028* | 0.0078* | 0.0046*
C/C(=N\NC(=S)Nc1cc(S(=O)(=O)N2CCOCC2)ccc1Cl)c1ccccc1F | -0.61 | 103 | 6.9* | 3 | -14 | ? | 0.025* | 0.03 | 0.015* | 0.044* | 0.01
CCOc1ccc(/C=C2\SC(=S)N(NS(=O)(=O)c3ccccc3)C2=O)cc1OC | -0.026 | 98 | 7* | 1 | -4 | ? | 0.028* | 0.034 | 0.014* | ? | 0.018*
CNCc1ccccc1Sc1cccc(O)c1 | -0.22 | 96 | 0.23 | -3 | -7 | / | / | / | / | / | /
COc1ccccc1Cn1nnc2c(=O)[nH]c(C3CCN(C(=O)c4ccc(F)cc4)CC3)nc21 | 0.67 | 98 | -0.93 | -2 | -2 | / | / | / | / | / | /
COc1ccc(-c2nc3ccc(C)cn3c2CC(C)(C)C)cc1OC | / | 97 | / | / | / | / | / | / | / | / | /
CN1CCN(Cc2nc(N)nc(Nc3ccc4c(c3)OCCO4)n2)CC1 | 1.3 | 98 | 0.62 | -5 | 2 | / | / | / | / | / | /
Cc1ccc2c(Cl)cc(Cl)c(OCC(=O)N(C(C)C)C(C)C)c2n1 | -0.35 | 101 | 4* | 0 | 0 | 0.016 | 0.014* | 0.028 | 0.011* | 0.019 | 0.012
c1ccc(-c2nn3nnnc3c3ccccc23)cc1 | -0.022 | 112 | / | 0 | 10 | / | / | / | / | / | /
COc1ccc(NC(=O)Cn2c(=O)sc3ccccc32)c(OC)c1 | 0.094 | 99 | -2.9* | -2 | -11 | 0.008 | 0.0049 | 0.028 | ? | 0.018 | 0.0092
Cc1cc(N/N=C/c2ccc3c(c2)OCO3)nc2ccccc12 | 1.7 | 90 | 0.11 | 1 | -1 | / | / | / | / | / | /
O=C(COC(=O)c1ccccn1)NCc1cccs1 | / | 96 | / | -4 | / | / | / | / | / | / | /
CCCn1c(N)c(C(=O)CSc2nc3ccccc3c(=O)n2Cc2ccccc2)c(=O)[nH]c1=O | 0.12 | 95 | 40* | -3 | -2 | 0.016* | 0.08* | 0.028 | 0.026* | 0.054* | 0.012*
O=C(N/N=C/c1ccc2cccc(OCc3ccccc3)c2n1)c1ccc(Cl)cc1 | 1.1 | 95 | 4.9* | 1 | -2 | 0.022* | 0.048* | 0.031 | 0.014* | 0.025* | ?
O=C(NCCNC(=O)c1ccc(Cl)cc1Cl)c1ccc(Cl)cc1Cl | / | 93 | / | / | / | / | / | / | / | / | /
CC(C)c1ccc(NC(=O)COC(=O)CSc2nnc(N)s2)cc1 | 0.92 | 88 | 0.89 | 2 | 1 | / | / | / | / | / | /
Cc1c(C(=O)NCc2ccccn2)oc2ccc(S(=O)(=O)N3CCOCC3)cc12 | 0.1 | 97 | 5.2* | 0 | 0 | 0.0052 | ? | ? | 0.0079 | 0.019 | 0.011

Screening results deposited in PubChem BioAssay by several laboratories.
